From ChEMBL document CHEMBL1140857 (Bioorg Med Chem, 2009) come the findings set out here.

In general, Ki refers to a measure of affinity in units of concentration, obtained from inhibition or displacement. By inhibition is commonly meant the drop in the measured response relative to a control, in per cent. Broadly, the IC50 is the concentration that inhibits the measured activity by half. Higher therefore signals weaker potency.

In assay [1] the test system is DAN-G. The assay is described as follows: Cytotoxicity against human DAN-G cells after 96 hrs at 20 uM by crystal violet staining relative to control. The class given is functional. An outline of the steps:
(§1)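 Cell lines from DSMZ (German collection). Cells exposed to 20 µM test substance at 37 °C for 96 h; medium removed and adherent (living) cells stained with crystal violet. Growth given as % of untreated control; averages of two independent experiments.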

The subject of assay [2] is 5637. Description: Cytotoxicity against human 5637 cells at 20 uM after 96 hrs by crystal violet staining relative to control. The class given is functional. An outline of the steps: as §1
The subject of assay [3] is A-427. Description: Cytotoxicity against human A427 cells at 20 uM after 96 hrs by crystal violet staining relative to control. The class given is functional. An outline of the steps:
as §1

Assay [4] in a line: Cytotoxicity against human LCLC-103H cells at 20 uM after 96 hrs by crystal violet staining relative to control. The class given is functional. A digest of the protocol: as §1
The nature of assay [5]: Displacement of [3H][…] from opioid sigma2 receptor in rat liver homogenate in presence of (+)-pentazocine. The class given is tissue-based. A digest of the protocol: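 Rat liver membranes (about 100 µg protein, 50 mM Tris pH 8.0) incubated 180 min at room temperature with six concentrations of test compound, 3 nM [3H]-ditolylguanidine (Kd 17.9 nM) and 500 nM (+)-pentazocine. […] IC50 by nonlinear regression, Ki by Cheng–Prusoff; triplicates, mean ± SEM of three experiments.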
A general note: In a radioligand displacement assay an active substance lowers the binding of a labelled ligand.

Assay [6] addresses Sigma non-opioid intracellular receptor 1 (Cavia porcellus, UniProt Q60492). The assay is described as follows: Displacement of [3H](+)-pentazocine from opioid sigma1 receptor in guinea pig brain homogenate. The class given is tissue-based. A digest of the protocol:
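Non-specific binding with 10 µM unlabeled (+)-pentazocine. Filtration, scintillation counting; IC50 by nonlinear regression, Ki by Cheng–Prusoff; triplicates, mean ± SEM of three independent experiments.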

Assay [7] relates to RT-4. Description: Cytotoxicity against human RT4 cells at 20 uM after 96 hrs by crystal violet staining relative to control. The class given is functional. A digest of the protocol:
as §1

For assay [8], the species on record is Sus scrofa. Description: Displacement of [3H]MK-801 from NMDA receptor in pig brain cortex at 1 uM.
Assay [9] relates to MCF7. Description: Cytotoxicity against human MCF7 cells after 96 hrs at 20 uM by crystal violet staining relative to control. The class given is functional. An outline of the steps: as §1
Assay [10] is described as follows: Selectivity ratio of Ki for rat sigma2 receptor to Ki for guinea pig sigma1 receptor.
In assay [11] the target is Sigma non-opioid intracellular receptor 1 (Cavia porcellus) (UniProt Q60492). Description: Displacement of [3H](+)-pentazocine from opioid sigma1 receptor in guinea pig brain homogenate at 1 uM. The class given is tissue-based. A digest of the protocol: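 Guinea pig brain membranes (about 75 µg protein, 50 mM Tris pH 7.4) with 2 nM [3H]-(+)-pentazocine, 180 min at 37 °C. Test compound at 1 µM; inhibition of radioligand binding reported. Non-specific binding with 10 µM unlabeled (+)-pentazocine; filtration and scintillation counting.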
Sequence of Sigma non-opioid intracellular receptor 1 (Cavia porcellus) (Q60492 whole entry): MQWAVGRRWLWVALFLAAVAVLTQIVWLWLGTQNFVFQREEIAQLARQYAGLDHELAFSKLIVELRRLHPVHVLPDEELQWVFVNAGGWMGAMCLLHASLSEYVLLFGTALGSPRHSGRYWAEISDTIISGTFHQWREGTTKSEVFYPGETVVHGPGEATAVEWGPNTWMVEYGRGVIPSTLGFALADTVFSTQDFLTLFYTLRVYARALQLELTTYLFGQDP

The species entered for assay [12] is Rattus norvegicus. Description: Displacement of [3H][…] from opioid sigma2 receptor in rat liver homogenate at 1 uM in presence of (+)-pentazocine. The class given is tissue-based. An outline of the steps: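 Rat liver membranes (about 100 µg protein, 50 mM Tris pH 8.0) with 3 nM [3H]-ditolylguanidine plus 500 nM (+)-pentazocine masking σ1, 180 min at room temperature. Test compound at 1 µM; inhibition of radioligand binding reported.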

The subject of assay [13] is A-427. The assay is described as follows: Cytotoxicity against human A427 cells after 96 hrs by crystal violet staining relative to control. The class given is functional, cell-based. The conditions noted are these: A-427, 96 h. An outline of the steps:
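Crystal violet microtiter assay, 96 h exposure at 37 °C. Five serial dilutions from DMF stock solutions; concentrations giving T/C between 10% and 90% used, and IC50 calculated by least-squares analysis of dose–response curves.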

Sequence of Sigma non-opioid intracellular receptor 1 (Q60492 whole entry): as above

Consider `C=CCN1C[C@H]2[C@@H](O)CC[C@@H]1CN2Cc1ccc(OC)cc1`, for which the Activity is 100% in [1]; 104% in [2]; 90% in assay [3]; 111% in assay [4]; 107% in assay [7]; below 25% in assay [8]. Also, the Activity in [9] is 99%. The Ki came to 1.21 µM in [5] and 0.343 µM in assay [6]. Moreover, the Ratio in assay [10] is 4.

As to `C=CCN1C[C@@H]2[C@@H](O)CC[C@H]1CN2Cc1ccc(OC)cc1OC`, the Activity in assay [1] is 87%; in assay [2] it was 100%; in [3], 79%; in assay [4], 103%; in [7] it was 103%; in assay [8], below 25%. The compound also came in with an Activity in [9] of 84%. Besides, the values for the inhibition in assay [11] and in assay [12] were 0% and 6%, respectively.

Turning to `C=CCN1C[C@H]2[C@H](OC)CC[C@@H]1CN2Cc1ccc(OC)cc1`, the Activity in [1] was 95%; in assay [2], 81%; in assay [3] it was 48%; in assay [4] it was 107%; in assay [7], 94%; in assay [8], below 25%. The compound further showed an Activity in assay [9] of 84%. Further, the Ki worked out at 22.4 µM in assay [5] and 8.28 µM in [6]. The 50% inhibitory concentration (IC50) in [13] is 20.4 µM.

Turning to `C=CCN1C[C@H]2[C@H](O)CC[C@@H]1CN2Cc1ccc(OC)cc1OC`, the Activity in assay [1] is 91%; in assay [2], 105%; in assay [3], 87%; in assay [4], 103%; in [7], 109%; in assay [8], below 25%. Moreover, the Activity in assay [9] is 102%. The inhibition amounted to 22% in assay [11] and 35% in assay [12].

As for `C=CCN1C[C@@H]2CCC[C@H]1CN2Cc1ccc(OC)cc1`, the Activity is 92% in assay [1]; 87% in assay [2]; 42% in assay [3]; 91% in assay [4]; 65% in assay [7]; below 25% in [8]. The Activity in assay [9] worked out at 65%. Moreover, the inhibition constant Ki in assay [5] worked out at 0.203 µM; in [6], 0.011 µM. Also, in assay [10], the Ratio was 20.

Turning to `C=CCN1C[C@@H]2[C@@H](OC)CC[C@H]1CN2Cc1ccc(OC)cc1OC`, the Activity is 101% in [1]; 102% in assay [2]; 36% in [3]; 78% in [4]; 68% in [7]; below 25% in assay [8]. Besides, in [9], the Activity is 84%. Besides, the Ki in assay [5] was 7.66 µM; in assay [6], 5.74 µM. The compound also registered an IC50 in assay [13] of 27.1 µM.

Regarding `C=CCN1C[C@@H]2[C@@H](OC)CC[C@H]1CN2Cc1ccc(OC)cc1`, the Activity in assay [1] was 95%; in assay [2], 95%; in assay [3], 45%; in assay [4], 99%; in assay [7], 89%; in [8], below 25%. This compound gave an Activity in assay [9] of 80%. The results for the inhibitory constant (Ki) in assay [5] and in assay [6] were 2.1 µM and 3.5 µM, respectively. Further, the 50% inhibitory concentration (IC50) in assay [13] stood at 16.4 µM.

Take `C=CCN1C[C@H]2[C@@H](OC)CC[C@@H]1CN2Cc1ccc(OC)cc1OC`: the Activity was 84% in [1]; 63% in [2]; 49% in assay [3]; 98% in assay [4]; 87% in assay [7]; below 25% in [8]. This compound registered an Activity in assay [9] of 79%. The same compound came in with an inhibition in [11] of 37%. The inhibition constant (Ki) in [5] was 13.5 µM. This compound also had an IC50 in assay [13] of 18.9 µM.
